Series [1] is described as follows: Half life in po dosed monkey. The class given is ADME, organism-based, Macaca mulatta. The settings on record: rhesus monkey, in vivo.
The target in series [2] is Amyloid-beta precursor protein (Homo sapiens) (UniProt P05067). In words: Inhibition of HFIP-pretreated amyloid beta (1 to 42) (unknown origin) aggregation after 1 hr by transmission electron microscopic method.
Series [3] can be described thus: Half-life in po dosed ICR mouse. The note with it: in vivo.
Series [4] has as its system Rattus norvegicus. The series is described as follows: Volume of distribution at steady state in po dosed rat. The class given is ADME, organism-based. The settings on record: in vivo.
The target in series [5] is T1, Cytochrome P450 2C8 (Homo sapiens, UniProt P10632).
T1 sequence (P10632 whole entry): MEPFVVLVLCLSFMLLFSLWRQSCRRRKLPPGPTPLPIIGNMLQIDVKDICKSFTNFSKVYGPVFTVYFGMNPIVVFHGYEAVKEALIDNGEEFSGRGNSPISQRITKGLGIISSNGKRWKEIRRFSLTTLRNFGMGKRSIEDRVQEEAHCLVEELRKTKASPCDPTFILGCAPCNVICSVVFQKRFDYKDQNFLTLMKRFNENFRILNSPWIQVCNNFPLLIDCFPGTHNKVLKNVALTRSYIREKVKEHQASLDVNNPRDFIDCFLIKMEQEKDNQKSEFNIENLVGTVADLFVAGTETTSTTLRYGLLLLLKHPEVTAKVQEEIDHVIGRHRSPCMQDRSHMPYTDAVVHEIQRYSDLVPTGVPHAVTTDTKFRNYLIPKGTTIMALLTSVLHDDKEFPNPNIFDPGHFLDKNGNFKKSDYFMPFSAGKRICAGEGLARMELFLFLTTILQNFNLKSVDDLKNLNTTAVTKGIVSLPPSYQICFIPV
The series is described as follows: Inhibition of CYP2C8 in human liver microsomes preincubated for 5 mins followed by addition of NADPH generating system measured after 20 mins by LC-MS/MS analysis. Type of series: ADME. The method, boiled down: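 Inhibition of each CYP isozyme (1A2, 2A6, 2C8, 2C9, 2C19, 2D6, 3A4) was measured in human liver microsomes. IC50 values were reported in μM.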
On the technique in general: Liver microsomes are vesicles of endoplasmic reticulum, rich in cytochrome P450 enzymes.

Series [6] in a line: Oral bioavailability in dog. The settings on record: in vivo. The class given is ADME, organism-based, Canis lupus familiaris.
Series [7] relates to Mus musculus. The series is described as follows: Reversal of cognitive deficit in amyloid beta (1 to 42)-treated Alzheimer's disease ICR mouse model assessed as step-through latency time at 10 mg/kg, po administered for 3 consecutive days by passive avoidance test. Type of series: functional. The method, boiled down:
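Acute AD model: preformed Aβ aggregates injected into the brains of normal mice. Compound given orally for three consecutive days, then step-through passive avoidance was tested by a standard protocol. Read-out is step-through latency (sec), compared against control and vehicle groups.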

Series [8] in a line: Cmax in mouse at 10 mg/kg, po. The class given is ADME, organism-based. Also on record: dose 10 mg/kg, route oral. The settings on record: in vivo. The method, boiled down:
(§1)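 Mice received a single dose of 3 mg/kg i.v. or 3, 10 or 30 mg/kg orally. Plasma concentration-time profiles were analysed for AUC from zero to infinity and to the last measured time (hr*ng/mL), Cmax (ng/mL, C0 after i.v.), Tmax and terminal half-life (hr), and oral bioavailability (%).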

A short description of series [9]: Half life in po ICR mouse. The class given is ADME, organism-based. The settings on record: in vivo.
The subject of series [10] is Mus musculus. In words: Antiamyloidogenic activity in double APP/PS1 transgenic Alzheimer's disease mouse model assessed as amyloid beta (1 to 42) levels in brain at 100 mg/kg, po qd administered for 8 weeks by sandwich ELISA relative to control. The class given is functional. The method, boiled down: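 APP/PS1 mice, 29 weeks old, were dosed orally once daily for eight weeks at 30 or 100 mg/kg, with a vehicle group. Brain tissue was homogenized and amyloid fibrils were solubilized to monomers. Aβ1-40 and Aβ1-42 were then quantified by immunoassay with antibodies specific to monomeric Aβ.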
Background: ELISA stands for enzyme-linked immunosorbent assay.

The nature of series [11]: Ratio of AUC in ICR mouse brain to AUC in ICR mouse plasma at 10 mg/kg, po measured at 3 hrs. Type of series: ADME, organism-based. The note with it: read-out: Ratio AUC. The method, boiled down: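 ICR mice (n=3) given a single oral dose of 10 mg/kg. Brain and plasma were sampled over nine hours, at 0.333, 1, 3, 6 and 9 h. Kp was calculated as AUC_brain/AUC_plasma.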

In series [12] the test system is Mus musculus. In words: Reversal of cognitive deficit in double APP/PS1 transgenic Alzheimer's disease mouse model assessed as increase in spatial memory function by measuring spontaneous alternation at 100 mg/kg, po qd administered for 8 weeks by Y maze test (reference value: 52.64 +/- 4.15%). Type of series: functional. The method, boiled down:
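APP/PS1 double transgenic mice, 29 weeks old, dosed orally once daily at 30 or 100 mg/kg for eight weeks. Y-maze spontaneous alternation (%) was then measured against vehicle-treated mice, and mice were watched for apparent toxicity.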

Series [13] in a line: Clearance in iv dosed dog. Type of series: ADME, organism-based, Canis lupus familiaris. The note with it: in vivo.
Series [14] is described as follows: Cmax in mouse at 30 mg/kg, po. Type of series: ADME, organism-based. Also on record: dose 30 mg/kg, route oral. The settings on record: in vivo. The method, boiled down: as §1
Series [15] can be described thus: Tmax in mouse at 30 mg/kg, po. The settings on record: in vivo. Type of series: ADME, organism-based. The method, boiled down:
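Mouse pharmacokinetics: single i.v. dose of 3 mg/kg, or oral doses of 3, 10 and 30 mg/kg. Plasma concentration–time curves gave T1/2 (terminal, hr), Tmax (hr), Cmax, AUC and bioavailability (%).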

Active and inactive are the calls of the source.

Chain of Amyloid-beta precursor protein (Homo sapiens) (P05067 whole entry): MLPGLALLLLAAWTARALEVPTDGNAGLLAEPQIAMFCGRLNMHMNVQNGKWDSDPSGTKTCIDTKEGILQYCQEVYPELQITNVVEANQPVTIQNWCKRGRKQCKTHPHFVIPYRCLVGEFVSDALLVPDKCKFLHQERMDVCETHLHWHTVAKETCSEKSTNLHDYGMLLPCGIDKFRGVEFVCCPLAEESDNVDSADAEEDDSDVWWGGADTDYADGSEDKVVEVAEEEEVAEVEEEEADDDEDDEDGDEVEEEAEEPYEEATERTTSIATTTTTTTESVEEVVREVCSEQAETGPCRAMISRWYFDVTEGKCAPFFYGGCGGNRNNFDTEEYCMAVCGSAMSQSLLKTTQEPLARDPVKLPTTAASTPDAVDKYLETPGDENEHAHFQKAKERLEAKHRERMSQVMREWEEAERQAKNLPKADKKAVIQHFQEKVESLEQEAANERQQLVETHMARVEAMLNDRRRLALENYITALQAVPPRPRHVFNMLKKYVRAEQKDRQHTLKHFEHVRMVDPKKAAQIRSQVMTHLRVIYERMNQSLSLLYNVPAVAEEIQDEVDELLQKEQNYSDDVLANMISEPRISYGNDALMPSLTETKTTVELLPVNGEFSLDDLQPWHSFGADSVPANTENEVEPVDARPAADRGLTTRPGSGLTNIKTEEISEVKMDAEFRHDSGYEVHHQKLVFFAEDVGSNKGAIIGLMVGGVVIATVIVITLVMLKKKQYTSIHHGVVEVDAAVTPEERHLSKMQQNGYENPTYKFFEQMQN

The term half-life denotes the time needed for the level to fall by half in the phase considered. As usually defined, the IC50 is the midpoint of a concentration-inhibition curve. One may read the bioavailability as the share of a dose that reaches the circulation, judged against a reference dose that is usually intravenous. By Cmax is commonly meant the maximum level reached in the sampled fluid or tissue. As a reminder, the clearance is the rate of elimination divided by the concentration. The term Tmax denotes the time at which the peak concentration occurs. Take `COCCCc1ccc2oc(-c3ccc(OC)c(OC)c3)cc2c1`: the half-life in series [1] was 12.9 h; in [9], 5.87 h. Moreover, in series [2], the inhibition result was “Active”. Besides, the t1/2 in series [3] is 5.87 h. In series [4], the Vdss was 10 L/kg. In [5], half-maximal inhibition (IC50) required 31.4 µM. The bioavailability in series [6] stood at 25%. The Time in [7] is listed as 201.2 s. For the same compound, the Cmax in series [8] is 660 ng/mL; in [14], 1700 ng/mL. The Activity in [10] is given as 70%; in [12], 63.93%. The Kp at 3 h in [11] was 1.2. In series [13], this compound yielded a clearance of 29 mL/min/kg. For the same compound, the Tmax in series [15] came out at 3 h.

The values are drawn from ChEMBL document CHEMBL4028909, “Discovery of an Orally Bioavailable Benzofuran Analogue That Serves as a β-Amyloid Aggregation Inhibitor for the Potential Treatment of Alzheimer's Disease” (J Med Chem, 2018).
